Tests used:
MH14 cells = assay: MTT assay; settings: for effect on cell growth / influence on cell viability / toxicity: 48 h, MH14 cells; for influence on cell viability: 2 μM and 10 μM; for toxicity: 50 μM and 100 μM
[1] = tested on: HCV subgenomic replicon (HCV RNA) in MH14 cells; assay: Quantitation of HCV RNA by RT-PCR in MH14 cells; type: cell-based, Hepatitis C virus; settings: for inhibition of HCV RNA replication: 500 μM; for HCV replication reduced: 100 μM
Summary of the method: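 MH14 cells carrying a stable HCV subgenomic replicon were kept at 37 °C, 5% CO2 in DMEM with 10% FBS, penicillin/streptomycin, glutamine and 300 μg/ml G418. Cells were grown 60 h with or without test compound dissolved in DMSO. Total RNA was TRIzol-extracted. HCV RNA was reverse-transcribed with an HCV-specific primer and PCR-amplified for 25 cycles (1 min each at 94, 52, 72 °C). GAPDH mRNA served as internal control.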

HCV NS5B = HCV NS5B (Hepatitis C virus genotype 1b, UniProt P26663); assay: RdRp assay; type: biochemical; settings: for IC50, inhibition of NS5B RdRp activity in vitro: single isolates; for IC90: read-out: IC90, RdRp activity of HCV NS5B
[2] = tested on: HCV subgenomic replicon (NS5B, NS5A expression) in MH14 cells; type: cell-based, Hepatitis C virus; settings: for viral replication reduced (first statement, Fig. 4 B, C): cell culture system; for inhibition at 100 µM: Hepatitis C virus, MH14, read-out: inhibition of NS5B
Summary of the method: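 MH14 cells with stably replicating HCV subgenomic replicon, grown at 37 °C, 5% CO2 in DMEM with 10% FBS, penicillin/streptomycin, glutamine and 300 μg/ml G418. Cells were exposed to DMSO-dissolved test compound for 48 h, washed, lysed in SDS buffer, boiled, and clarified. Blots were probed with anti-NS5B, NS5A or actin (1:500, overnight, 4 °C), then HRP secondary (1:5,000, 1 h). Chemiluminescent detection used β-actin as the loading control.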

HCV NS5B (CΔ21) = HCV NS5B (CΔ21) (Hepatitis C virus genotype 1b, UniProt P26663); assay: Fluorescence quenching binding assay; settings: for time to binding equilibrium with NS5B (fluorescence quenched): data not shown
[3] = tested on: p53 expression in peripheral blood mononuclear cells (PBMC); assay: p53 expression in peripheral blood mononuclear cells; type: cell-based
[4] = tested on: tumor suppressor protein, p53; assay: p53 expression; type: cell-based; settings: cells not given

Compound: O=C(O)c1ccc(O)cc1 [Compound 2, 4-hydroxybenzoic acid]
- effect on cell growth (MH14 cells): enhanced cellular proliferation
- inhibition of HCV RNA replication [1]: inhibited HCV RNA replication only at very high concentrations
- IC50, inhibition of NS5B RdRp activity in vitro (HCV NS5B): did not inhibit

Compound: COc1cc(O)c2c(c1)oc(=O)c1c3cc(O)c(O)cc3oc21 [Compound 4, wedelolactone]
- inhibition of NS5B expression ([2]; 10 μM, MH14 cells, 48 h): > 80%
- NS5B expression by Western blot ([2]; 50 μM, MH14 cells, 48 h): could not detect the expression of NS5B
- influence on cell viability (MH14 cells): no influence on cell viability
- toxicity (MH14 cells): toxic
- HCV replication inhibited, judged by HCV RNA level ([1]; 10 μM): 30%
- HCV replication inhibited, judged by HCV RNA level ([1]; 50 μM): 80%
- IC50 (HCV NS5B): 7.7 µM
- IC90 (HCV NS5B): 32 µM
- IC50, inhibition of NS5B RdRp activity in vitro (HCV NS5B): indistinguishable
- Kd (HCV NS5B (CΔ21)): 24.3 µM
- time to binding equilibrium with NS5B (fluorescence quenched) (HCV NS5B (CΔ21)): ≤ 1 min

Compound: O=C(O)c1ccc(O)c(O)c1 [Compound 1, 3,4-dihydroxybenzoic acid]
- effect on cell growth (MH14 cells): enhanced cellular proliferation
- inhibition of HCV RNA replication [1]: inhibited HCV RNA replication only at very high concentrations
- IC50 (HCV NS5B): 400 µM

Compound: O=c1cc(-c2ccc(O)c(O)c2)oc2cc(O)cc(O)c12 [Compound 3, luteolin]
- viral replication reduced (first statement, Fig. 4 B, C) ([2]; 50 μM): ~50%
- inhibition at 100 µM [2]: > 90%
- effect on p53 expression [3]: no effect
- cytotoxicity in MH14 cell (MH14 cells): comparable high cytotoxicity
- HCV replication inhibited, judged by HCV RNA level ([1]; 50 μM): 50%
- HCV replication reduced [1]: approximately 80%
- IC50 (HCV NS5B): 11.3 µM
- IC90 (HCV NS5B): 52 µM
- Kd (HCV NS5B (CΔ21)): 31.5 µM
- time to binding equilibrium with NS5B (fluorescence quenched) (HCV NS5B (CΔ21)): ≤ 1 min
- effect on tumor suppressor protein p53 [4]: strongly up-regulate

Compound: O=c1cc(-c2ccc(O)cc2)oc2cc(O)cc(O)c12 [Compound 5, apigenin]
- viral replication reduced (first statement, Fig. 4 B, C) ([2]; 50 μM): ~50%
- inhibition at 100 µM [2]: > 90%
- effect on p53 expression [3]: no effect
- cytotoxicity in MH14 cell (MH14 cells): comparable high cytotoxicity
- influence on cell viability (MH14 cells): no influence on cell viability
- toxicity (MH14 cells): toxic
- HCV replication inhibited, judged by HCV RNA level ([1]; 50 μM): 50%
- HCV replication reduced [1]: ~90%
- IC50 (HCV NS5B): 175 µM
- Kd (HCV NS5B (CΔ21)): 122 µM
- time to binding equilibrium with NS5B (fluorescence quenched) (HCV NS5B (CΔ21)): ≤ 1 min
- effect on tumor suppressor protein p53 [4]: strongly up-regulate

Source: publication PMC3511619 (Journal of ethnopharmacology, 2012)
